Assay results taken from article PMC3206322 (ACS chemical neuroscience, 2011).
“And” between values parts separate entries of the source, which are not always exact repeats. Identical values can stand only once.

Legend:
Assay type in all cases: cell-based
[1] = biological target: T1, GluA2Qflip AMPA receptor (Homo sapiens, UniProt P42262); experiment: Laser-pulse photolysis amplitude measurement of whole-cell current
Summary of the method: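 HEK-293S cells in DMEM/10% FBS at 37 °C, 5% CO2, were transiently transfected with GluA2Qflip by calcium phosphate, with GFP and large T-antigen plasmids, and used at 48 h. Whole-cell recording at −60 mV, pH 7.4, 22 °C in HEPES/NaCl buffer. Caged glutamate was photolysed by a 355 nm pulse after 6 s inhibitor preincubation. The A/AI ratio versus inhibitor concentration was fitted by eq 6.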

[2] = biological target: T1, GluA2Qflip AMPA receptor; experiment: Solution-flow amplitude measurement of whole-cell current; conditions: Ki (closed-channel), solution-flow technique, GluA2Qflip in HEK-293 cells; 100 μM glutamate; amplitude A/AI, eq 6
[3] = biological target: T1, GluA2Qflip AMPA receptor; experiment: Laser-pulse photolysis rate measurement of channel opening; conditions: for Mechanism of inhibition: inhibited both kop and kcl
Summary of the method: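 Transfected HEK-293S cells expressing GluA2Qflip were whole-cell clamped at −60 mV, pH 7.4, 22 °C. After 6 s preincubation with inhibitor, caged glutamate was photolysed by a 355 nm laser pulse of 200–800 μJ, with released glutamate calibrated against free glutamate in the same cell. The kcl term was taken from kobs at 100 μM glutamate over a range of inhibitor concentrations (eq 4), and kop at 350 μM (eq 5).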

[4] = Ki (100 μM glu), amplitude measurement, laser-pulse photolysis, GluA2Qflip in HEK-293 cells, 100 μM glutamate, closed-channel state

T1 sequence (P42262 25-883 isoform P42262-2 limits assumed): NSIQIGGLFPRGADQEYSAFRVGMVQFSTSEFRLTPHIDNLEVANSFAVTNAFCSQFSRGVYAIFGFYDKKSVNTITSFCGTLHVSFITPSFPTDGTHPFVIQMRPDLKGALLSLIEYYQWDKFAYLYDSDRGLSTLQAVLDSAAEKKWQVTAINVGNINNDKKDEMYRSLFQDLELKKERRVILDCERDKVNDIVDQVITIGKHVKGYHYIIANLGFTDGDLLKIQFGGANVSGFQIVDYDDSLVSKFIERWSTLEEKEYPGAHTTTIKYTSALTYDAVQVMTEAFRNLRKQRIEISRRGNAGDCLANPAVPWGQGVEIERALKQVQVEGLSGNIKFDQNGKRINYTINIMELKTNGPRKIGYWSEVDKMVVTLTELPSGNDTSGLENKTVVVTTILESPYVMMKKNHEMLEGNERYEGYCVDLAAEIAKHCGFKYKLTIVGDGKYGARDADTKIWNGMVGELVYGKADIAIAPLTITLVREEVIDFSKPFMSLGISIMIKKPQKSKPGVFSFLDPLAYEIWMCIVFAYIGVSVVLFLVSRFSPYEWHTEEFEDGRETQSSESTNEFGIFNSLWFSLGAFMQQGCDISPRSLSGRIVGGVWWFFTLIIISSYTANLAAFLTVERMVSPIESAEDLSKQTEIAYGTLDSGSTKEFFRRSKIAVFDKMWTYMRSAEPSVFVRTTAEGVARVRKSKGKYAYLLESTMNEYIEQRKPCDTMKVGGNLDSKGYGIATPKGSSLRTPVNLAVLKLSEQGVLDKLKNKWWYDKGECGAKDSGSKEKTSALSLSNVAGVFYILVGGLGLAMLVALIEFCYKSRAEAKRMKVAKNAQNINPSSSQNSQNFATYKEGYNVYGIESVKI

Row | SMILES | Ki [1] [µM] | Ki [1, 4] [µM] | Ki [2] [µM] | Ki [3] | Mechanism of inhibition [3]
1 | Nc1ccc(C2=NNC(=O)Cc3cc4c(cc32)OCO4)cc1 [BDZ-2, 1-(4-aminophenyl)-3,5-dihydro-7,8-methylenedioxy-4H-2,3-benzodiazepin-4-one] | 23 to 25 | 25 ± 1 | 25 ± 1 | 48 µM and 194 µM | noncompetitive
2 | CC1=NN=C(c2ccc(N)cc2)c2cc3c(cc2C1)OCO3 [GYKI 52466, 1-(4-aminophenyl)-4-methyl-7,8-methylenedioxy-5H-2,3-benzodiazepine] | 14 to 16 | 15 ± 1 | 14 ± 1 | 61 µM and 128 µM | noncompetitive
